Results on 26 compounds are retold here after ChEMBL document CHEMBL2434947, “Probing structural requirements of positive allosteric modulators of the M4 muscarinic receptor” (J Med Chem, 2013).

The target in test [1] is T1, Muscarinic acetylcholine receptor M4 (Homo sapiens) (UniProt P08173).
T1 sequence (whole entry): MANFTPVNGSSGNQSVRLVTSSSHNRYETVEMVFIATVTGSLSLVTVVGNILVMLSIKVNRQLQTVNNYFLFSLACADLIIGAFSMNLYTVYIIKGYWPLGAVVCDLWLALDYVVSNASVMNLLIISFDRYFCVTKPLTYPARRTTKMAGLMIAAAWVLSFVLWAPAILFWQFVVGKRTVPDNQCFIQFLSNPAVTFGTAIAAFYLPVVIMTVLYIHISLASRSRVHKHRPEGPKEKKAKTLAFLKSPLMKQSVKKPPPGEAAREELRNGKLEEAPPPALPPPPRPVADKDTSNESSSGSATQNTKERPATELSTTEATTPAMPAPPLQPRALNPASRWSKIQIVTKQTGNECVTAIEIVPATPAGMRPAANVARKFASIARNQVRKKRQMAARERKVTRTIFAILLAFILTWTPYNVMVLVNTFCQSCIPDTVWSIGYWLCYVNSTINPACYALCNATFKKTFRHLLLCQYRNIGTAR
Put plainly: Binding affinity to human muscarinic M4 receptor expressed in CHO Flp-In cells. Format: cell-based. The gist of the method: (§1)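 Intact FlpIn-CHO cells stably expressing human M4 mAChR; ERK1/2 phosphorylation read-out. A time course first set the incubation time of peak phosphorylation, and concentration-response curves were run at that time. Modulator was titrated against ACh. pKB (allosteric site affinity), τB and composite cooperativity αβ came from an operational model of allosterism. Mean ± SEM from at least three experiments in duplicate.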

Test [2] concerns the target T1, Muscarinic acetylcholine receptor M4 (Homo sapiens). Put plainly: Positive allosteric modulation of human muscarinic M4 receptor expressed in CHO Flp-In cells assessed as stimulation of acetylcholine-induced ERK1/2 phosphorylation incubated under green light condition by fluorescence assay relative to control. Format: cell-based. Put shortly: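 ERK1/2 phosphorylation in intact FlpIn-CHO cells stably expressing human M4 mAChR. Modulator was titrated at a fixed EC20 concentration of ACh to give empirical EC50 and Emax (EM′). The incubation time was taken from prior time-course assays of peak phosphorylation. Mean ± SEM from at least three experiments performed in duplicate.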

Test [3] addresses T2, Muscarinic acetylcholine receptor M4 (Homo sapiens, UniProt P08173).
T2 sequence (P08173 whole entry): T1 sequence (whole entry)
Put plainly: Positive allosteric modulation of human muscarinic M4 receptor expressed in CHO Flp-In cells assessed as stimulation of acetylcholine-induced ERK1/2 phosphorylation incubated under green light condition by fluorescence assay. Format: cell-based. The gist of the method:
as §1

Test [4] concerns the target T1, Muscarinic acetylcholine receptor M4 (Homo sapiens). Nature of the test: Positive allosteric modulation of human muscarinic M4 receptor expressed in CHO Flp-In cells assessed as stimulation of acetylcholine-induced ERK1/2 phosphorylation incubated under green light condition by fluorescence assay.
For test [5] the target is unchanged. Put plainly: Displacement of [3H]NMS from human muscarinic M4 receptor expressed in CHO Flp-In cells after 4 hrs by scintillation counting analysis. It counts as cell-based.

Structures are written as SMILES. Active and inactive are the calls of the source. The rule behind the calls is not given here.

Take `Cc1cc(C)c2c(N)c(C(=O)NCc3ccccc3F)sc2n1`: in test [1], the Kb turned out to be 1170 nM and the pKb – broadly, −log10 of the Kb, conventionally taken in molar units – was 5.93. Moreover, the Emax – broadly, the size of the effect at its maximum, as opposed to the concentration needed – in test [2] is 92%. The EC50 (in general, the concentration that produces a half-maximal response) in test [3] (read-out: EC50) is 130 nM.

With `COc1cc(CNC(=O)c2sc3nc(C)cc(C)c3c2N)cc(OC)c1OC.Cl`, the KB entry in test [1] was “inactive”. Moreover, the Emax entry in test [2] was “inactive”. Moreover, in test [3], the EC50 result is reported as “Not Active”. The outcome in test [4] was inactive.

As for `Cc1cc(C)c(C#N)c(SCC(=O)NCc2cc(F)ccc2F)n1`, the result in test [2] was inactive.

Turning to `COc1ccc(CNC(=O)c2sc3nc(C)cc(C)c3c2N)cc1`, in test [5], the outcome was inactive. Further, in test [2], the Emax stood at 85%.

For the compound `COc1ccc(CNC(=O)c2sc3nc(C)cc(C)c3c2N)cc1OC.Cl`, in test [1], the KB result was “inactive”. In test [2], the Emax result is “inactive”. In addition, in test [3], the EC50 entry is reported as “Not Active”. Also, in test [4], the result was inactive.

Turning to `COc1ccc(CNC(=O)c2sc3nc(C)cc(C)c3c2N)c(F)c1`, in test [1], the Kb worked out at 1820 nM and the pKb is 5.74. The Emax in test [2] amounted to 56%. The EC50 in test [3] (read-out: EC50) came to 350 nM.

Turning to `Cc1cc(C)c(C#N)c(SCC(=O)NCc2ccccc2F)n1`, the result in test [2] was inactive.

As for `COc1cccc(CNC(=O)c2sc3nc(C)cc(C)c3c2N)c1`, in test [1], the Kb amounted to 11400 nM and the pKb is 4.95. The Emax in test [2] came to 92%. Moreover, the EC50 in test [3] (read-out: EC50) turned out to be 560 nM.

In the case of `Cc1cc(C)c2c(N)c(C(=O)NCc3cccc(F)c3F)sc2n1`, the outcome in test [5] was inactive. In test [1], this compound had a Kb of 1720 nM and a pKb of 5.76. For the same compound, the Emax in test [2] worked out at 91%. Also, in test [3] (read-out: EC50), the EC50 turned out to be 110 nM.

With `Cc1cc(C)c2c(N)c(C(=O)NCc3ccc(F)cc3)sc2n1`, the result in test [5] was inactive. For the same compound, in test [1], the Kb came out at 2520 nM and the pKb was determined as 5.6. Also, the Emax in test [2] was found to be 98%. Moreover, the EC50 in test [3] (read-out: EC50) amounted to 220 nM.

In test [1], `Cc1cc(C)c2c(N)c(C(=O)NCc3cc(F)cc(F)c3F)sc2n1` gave a Kb of 1290 nM and a pKb of 5.89. In addition, the Emax in test [2] was 85%. Besides, in test [3] (read-out: EC50), the EC50 came out at 140 nM.

In the case of `Cc1cc(C)c(C#N)c(SCC(=O)NCc2cc(F)c(F)cc2F)n1`, the result in test [2] was inactive.

`COc1ccccc1CNC(=O)c1sc2nc(C)cc(C)c2c1N.Cl`: the KB entry in test [1] is “inactive”. Further, in test [2], the Emax result was “inactive”. Further, in test [3], the half-maximal effective concentration (EC50) entry is reported as “Not Active”. In addition, the result in test [4] was inactive.

Turning to `Cc1cc(C)c(C#N)c(SCC(=O)NCc2cccc(F)c2)n1`, in test [2], the result was inactive.

With `Cc1cc(C)c2c(N)c(C(=O)NCc3cccc(F)c3)sc2n1`, the result in test [5] was inactive. Further, in test [1], the Kb is 6240 nM and the pKb is 5.21. For the same compound, in test [2], the Emax was 98%. In addition, the EC50 in test [3] (read-out: EC50) was 310 nM.

In test [1], `Cc1cc(C)c2c(N)c(C(=O)NCc3cc(F)ccc3F)sc2n1` came in with a Kb of 1690 nM and a pKb of 5.77. Besides, the Emax in test [2] amounted to 85%. The EC50 in test [3] (read-out: EC50) came to 130 nM.

With `COc1cc(CNC(=O)c2sc3nc(C)cc(C)c3c2N)cc(OC)c1.Cl`, the KB result in test [1] was “inactive”. In addition, in test [2], the Emax result is “inactive”. Besides, the EC50 result in test [3] was “Not Active”. The outcome in test [4] was inactive.

For the compound `COc1ccc(CNC(=O)c2sc3nc(C)cc(C)c3c2N)cc1F`, in test [5], the outcome was inactive. Besides, in test [1], the Kb stood at 2580 nM and the pKb stood at 5.59. The Emax in test [2] stood at 95%. Moreover, the concentration for a half-maximal effect (EC50) in test [3] (read-out: EC50) is 100 nM.

For `Cc1cc(C)c2c(N)c(C(=O)NCc3cc(F)c(F)cc3F)sc2n1`, in test [1], the Kb was determined as 2320 nM and the pKb was determined as 5.63. Besides, the Emax in test [2] stood at 83%. Also, the EC50 in test [3] (read-out: EC50) was 580 nM.

With `COc1cc(CNC(=O)CSc2nc(C)cc(C)c2C#N)cc(OC)c1`, in test [2], the outcome was inactive.

As to `COc1ccc(CNC(=O)CSc2nc(C)cc(C)c2C#N)c(F)c1F`, in test [2], the result was inactive.

Take `COc1ccc(CNC(=O)c2sc3nc(C)cc(C)c3c2N)c(F)c1F`: the outcome in test [5] was inactive. In test [1], this compound showed a Kb of 1880 nM and a pKb of 5.73. Besides, the Emax in test [2] stood at 89%. Also, the EC50 in test [3] (read-out: EC50) is 240 nM.

As for `COc1ccccc1CNC(=O)CSc1nc(C)cc(C)c1C#N`, in test [2], the outcome was inactive.

For the compound `COc1cccc(CNC(=O)CSc2nc(C)cc(C)c2C#N)c1`, the outcome in test [2] was inactive.

As for `COc1ccc(CNC(=O)CSc2nc(C)cc(C)c2C#N)cc1`, the result in test [2] was inactive.

Turning to `COc1cc(F)c(CNC(=O)c2sc3nc(C)cc(C)c3c2N)cc1F.Cl`, the KB entry in test [1] was “inactive”. Moreover, the Emax entry in test [2] was “inactive”. Besides, the EC50 result in test [3] is “Not Active”. In test [4], the result was inactive.
